# Test results: ChEMBL document CHEMBL4251674, “Bioactivity-Based Molecular Networking for the Discovery of Drug Leads in Natural Product Bioassay-Guided Fractionation” (J Nat Prod, 2018)
# Activity calls are given as the source filed them. The rule behind the calls is not given here.
# Tested on: Chikungunya virus
# Experiment: Antiviral activity against Chikungunya virus 899 infected in African green monkey Vero cells assessed as inhibition of virus-induced cytopathic effect after 6 to 7 days by MTS assay
# Assay type: functional, organism-based
# Conditions: not given
# Procedure, shortened: (§1)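 Cell-based CHIKV replication assay in Vero cells. EC50 is the concentration that reduces CHIKV replication by 50%. CC50 is the concentration that reduces natural growth of the host cells by 50%. […]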
row,SMILES,inhibition
1,C=C1[C@H](OC(=O)c2ccccc2)[C@@H](OC(C)=O)[C@@H](OC(C)=O)C(C)(C)/C=C/[C@H](C)C(=O)[C@@]2(O)C[C@@](C)(OC(C)=O)[C@H](O)[C@@H]2[C@H]1OC(=O)c1ccccc1,inactive
2,C=C1[C@H](OC(=O)c2ccccc2)[C@@H](OC(C)=O)[C@@H](OC(C)=O)C(C)(C)/C=C/[C@H](C)C(=O)[C@@]2(O)C[C@H](C)[C@H](OC(C)=O)[C@@H]2[C@H]1OCC(C)C,inactive
3,C=C1[C@H](OC(=O)c2ccccc2)[C@@H](OC(C)=O)[C@@H](OC(C)=O)C(C)(C)/C=C/[C@H](C)C(=O)[C@@]2(O)C[C@@](C)(OC(C)=O)[C@H](OC(C)=O)[C@@H]2[C@H]1OCC(C)C,inactive
4,C=C1[C@H](O)[C@H]2[C@@H](OC(=O)c3ccccc3)[C@](C)(O)C[C@]2(O)C(=O)[C@@H](C)/C=C/C(C)(C)[C@H](OC(C)=O)[C@H](OC(C)=O)[C@H]1OC(=O)c1ccccc1,inactive
5,CC(=O)O[C@H]1[C@@H](OC(C)=O)C(C)(C)/C=C/[C@@](C)(O)C(=O)[C@@]2(OC(C)=O)C[C@@](C)(OC(C)=O)[C@H](OC(C)=O)[C@@H]2[C@H]2OC(=O)CC[C@@]2(OC(C)=O)[C@@H]1OCC(C)C,inactive
6,CC(=O)O[C@H]1[C@@H](OC(C)=O)C(C)(C)/C=C/[C@H](C)C(=O)[C@@]2(OC(C)=O)C[C@@](C)(OC(C)=O)[C@H](O)[C@@H]2[C@H]2OC(=O)CC[C@@]2(OC(C)=O)[C@@H]1OCC(C)C,inactive
7,C=C1[C@H](OC(=O)c2ccccc2)[C@@H](OC(C)=O)[C@@H](OC(C)=O)C(C)(C)/C=C/[C@H](C)C(=O)[C@@]2(O)C[C@@](C)(O)[C@H](OC(C)=O)[C@@H]2[C@H]1OCC(C)C,inactive
8,C=C1[C@H](OCC(C)C)[C@@H](OC(C)=O)[C@@H](OC(=O)c2cccnc2)C(C)(C)/C=C/[C@H](C)C(=O)[C@@]2(OC(C)=O)C[C@@](C)(OC(=O)c3cccnc3)[C@H](OC(C)=O)[C@@H]2[C@H]1OC(C)=O,inactive
9,C=C1[C@H](OCC(C)C)[C@@H](OC(C)=O)[C@@H](OC(C)=O)C(C)(C)/C=C/[C@H](C)C(=O)[C@@]2(O)C[C@@](C)(OC(C)=O)[C@H](OC(=O)COC(=O)c3ccccc3)[C@@H]2[C@H]1OC(C)=O,inactive
10,CC(=O)O[C@H]1[C@@H](OC(C)=O)C(C)(C)/C=C/[C@@](C)(O)C(=O)[C@@]2(O)C[C@@](C)(OC(C)=O)[C@H](OC(C)=O)[C@@H]2[C@H]2OC(=O)CC[C@@]2(OC(C)=O)[C@@H]1OCC(C)C,inactive
11,C=C1[C@H](OC(=O)c2ccccc2)[C@@H](OC(C)=O)[C@@H](OC(=O)c2cccnc2)C(C)(C)/C=C/[C@H](C)C(=O)[C@@]2(O)C[C@@](C)(OC(=O)c3cccnc3)[C@H](OC(C)=O)[C@@H]2[C@H]1OCC(C)C,inactive
12,C=C1[C@H](OC(=O)c2ccccc2)[C@@H](O)[C@@H](OC(C)=O)C(C)(C)/C=C/[C@H](C)C(=O)[C@@]2(O)C[C@@](C)(OC(C)=O)[C@H](O)[C@@H]2[C@H]1OC(=O)c1ccccc1,inactive
13,C=C1[C@H](OC(=O)c2ccccc2)[C@@H](OC(C)=O)[C@@H](OC(=O)c2cccnc2)C(C)(C)/C=C/[C@H](C)C(=O)[C@@]2(O)C[C@@](C)(OC(=O)c3cccnc3)[C@H](OC(C)=O)[C@@H]2[C@H]1OC(C)=O,inactive
14,C=C1[C@H](OCC(C)C)[C@@H](OC(C)=O)[C@@H](OC(C)=O)C(C)(C)/C=C/[C@H](C)C(=O)[C@@]2(O)C[C@@](C)(OC(C)=O)[C@H](OC(=O)c3ccccc3)[C@@H]2[C@H]1OCC(C)C,inactive
15,C=C1[C@H](OC(=O)c2ccccc2)[C@@H](OC(C)=O)[C@@H](OC(C)=O)C(C)(C)/C=C/[C@H](C)C(=O)[C@@]2(O)C[C@@](C)(OC(C)=O)[C@H](O)[C@@H]2[C@H]1OCC(C)C,inactive
16,C=C1[C@H](OC(=O)c2ccccc2)[C@@H](OC(C)=O)[C@@H](OC(C)=O)C(C)(C)/C=C/[C@H](C)C(=O)[C@@]2(O)C[C@@](C)(OC(C)=O)[C@H](OCC(C)C)[C@@H]2[C@H]1OCC(C)C,inactive
17,CC(=O)O[C@H]1[C@@H](OC(C)=O)C(C)(C)/C=C/[C@@](C)(O)C(=O)[C@@]2(O)C[C@@](C)(OC(C)=O)[C@H](OC(C)=O)[C@@H]2[C@H]2OC(=O)CC[C@@]2(OCC(C)C)[C@@H]1OCC(C)C,inactive
18,C=C1[C@H](OC(=O)c2ccccc2)[C@@H](OC(C)=O)[C@@H](OC(=O)c2cccnc2)C(C)(C)/C=C/[C@H](C)C(=O)[C@@]2(OC(C)=O)C[C@@](C)(OC(=O)c3cccnc3)[C@H](OC(C)=O)[C@@H]2[C@H]1OC(C)=O,inactive

# Same assay, conditions: Chikungunya virus, 899, Vero
row,SMILES,EC50
1,CC/C=C\C/C=C/C=C\C(=O)O[C@@H]1[C@@H](C)[C@]2(O)[C@@H]3C=C(C)C(=O)[C@H]3CC(CO)=C[C@H]2[C@@H]2C(C)(C)[C@]12OC(=O)C(C)C,12.6 µM
2,CCC/C=C/C=C\C(=O)O[C@@H]1[C@@H](C)[C@]2(O)[C@@H]3C=C(C)C(=O)[C@H]3CC(CO)=C[C@H]2[C@@H]2C(C)(C)[C@]12OC(=O)C(C)C,0.6 µM
3,CCC/C=C/C=C/C=C\C(=O)O[C@@H]1[C@@H](C)[C@]2(O)[C@@H]3C=C(C)C(=O)[C@H]3CC(CO)=C[C@H]2[C@@H]2C(C)(C)[C@]12OC(=O)C(C)C,0.4 µM
4,CCCCC/C=C/C=C\C(=O)O[C@@H]1[C@@H](C)[C@]2(O)[C@@H]3C=C(C)C(=O)[C@H]3CC(CO)=C[C@H]2[C@@H]2C(C)(C)[C@]12OC(=O)C(C)C,0.9 µM

# Tested on: not listed separately
# Experiment: Selectivity index, ratio of CC50 for African green monkey Vero cells to EC50 for Chikungunya virus 899 infected in African green monkey Vero cells
# Assay type: toxicity
# Conditions: read-out: Selectivity Index
# Procedure, shortened: as §1
row,SMILES,selectivity ratio
1,CC/C=C\C/C=C/C=C\C(=O)O[C@@H]1[C@@H](C)[C@]2(O)[C@@H]3C=C(C)C(=O)[C@H]3CC(CO)=C[C@H]2[C@@H]2C(C)(C)[C@]12OC(=O)C(C)C,4
2,CCC/C=C/C=C\C(=O)O[C@@H]1[C@@H](C)[C@]2(O)[C@@H]3C=C(C)C(=O)[C@H]3CC(CO)=C[C@H]2[C@@H]2C(C)(C)[C@]12OC(=O)C(C)C,41
3,CCC/C=C/C=C/C=C\C(=O)O[C@@H]1[C@@H](C)[C@]2(O)[C@@H]3C=C(C)C(=O)[C@H]3CC(CO)=C[C@H]2[C@@H]2C(C)(C)[C@]12OC(=O)C(C)C,34
4,CCCCC/C=C/C=C\C(=O)O[C@@H]1[C@@H](C)[C@]2(O)[C@@H]3C=C(C)C(=O)[C@H]3CC(CO)=C[C@H]2[C@@H]2C(C)(C)[C@]12OC(=O)C(C)C,6
